PAFAH1B2 FP inh: PAFAH1B2 enzyme inhibitors, primary screen, biochemical, fluorescence polarization, human | Platelet-activating factor acetylhydrolase IB subunit alpha2 (Homo sapiens), P68402 | recombinant PAFAH1B2, FP-rhodamine activity probe | 1.2% of 340,000 active | inhibition, % at 3.39 µM;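 active means inhibition above the mean of all tested compounds plus 3 SD, cut at about 24% in these data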
PAFAH1B3 inh: PAFAH1B3 enzyme inhibitors, primary screen, biochemical, fluorescence polarization, human; 0.28% of 340,000 active; Platelet-activating factor acetylhydrolase IB subunit alpha1 (Homo sapiens), Q15102; inhibition, % at 3.39 µM; recombinant PAFAH1B3, FP-rhodamine probe;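 active means inhibition above the screen-wide average of all tested compounds plus 3 SD, cut at about 25% in these data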
VIM-2 inhibitor: VIM-2 metallo-beta-lactamase inhibitors, primary screen, biochemical, epi-absorbance readout, Pseudomonas aeruginosa enzyme; inhibition, % at 5.6 µM; AID 1527, 2009; purified VIM-2, nitrocefin hydrolysis, epi-absorbance fluorescence; 0.89% of 290,000 active;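 active means inhibition above the mean of all tested compounds plus 3 SD, cutoff set per screening run, cut at about 7.5% in these data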;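 further: red hydrolysis product quenches plate fluorescence so inhibitors raise well fluorescence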
IMP-1 inhibitor: IMP-1 metallo-beta-lactamase inhibitors, primary screen, biochemical, epi-absorbance readout, Pseudomonas aeruginosa enzyme. metallo-beta-lactamase IMP-1 (Pseudomonas aeruginosa). purified IMP-1, nitrocefin hydrolysis, epi-absorbance fluorescence. inhibition, % at 5.6 µM. 0.45% of 290,000 active. AID 1556, 2009;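 active means inhibition above the mean plus 3 SD of all compounds in the same screening run, cut at about 4.5% in these data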
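Test system: recombinant IMP-1 enzyme, purified / Medium: HEPES buffer pH 7.1 with ZnSO4 and Brij 35 / Doses: single dose, 5.6 µM / Times: 25 °C, 15 min preincubation, 25 min reaction / Detection: Epi-absorbance via hydrolysed-nitrocefin quenching of white-plate fluorescence, 480/530 nm, EDTA stop / Evaluation: percent inhibition from optical density relative to buffer-blank wells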
pPAFAH inh: pPAFAH enzyme inhibitors, primary screen, biochemical, fluorescence polarization, human. recombinant pPAFAH, FP-rhodamine probe fluorescence polarization. Platelet-activating factor acetylhydrolase (Homo sapiens), Q13093. 1.5% of 330,000 active. inhibition, % at 3.39 µM;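 active means inhibition above the mean inhibition across the screen plus 3 SD, cut at about 25% in these data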;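 further: inhibitors block binding of the rhodamine activity-based probe so polarization drops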
Target sequence (Q13093 whole entry, looked up): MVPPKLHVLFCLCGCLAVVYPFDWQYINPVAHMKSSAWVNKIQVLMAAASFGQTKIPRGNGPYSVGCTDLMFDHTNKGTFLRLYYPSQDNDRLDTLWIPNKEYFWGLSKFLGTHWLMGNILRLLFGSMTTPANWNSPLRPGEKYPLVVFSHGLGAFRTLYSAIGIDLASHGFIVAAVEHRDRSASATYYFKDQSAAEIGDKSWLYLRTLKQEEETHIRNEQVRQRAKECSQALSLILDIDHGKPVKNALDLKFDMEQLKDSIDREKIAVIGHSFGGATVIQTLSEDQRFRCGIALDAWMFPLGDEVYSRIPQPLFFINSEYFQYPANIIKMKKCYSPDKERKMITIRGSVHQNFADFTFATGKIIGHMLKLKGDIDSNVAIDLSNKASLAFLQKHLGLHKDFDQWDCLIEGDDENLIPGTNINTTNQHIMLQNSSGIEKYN
PAFAH2 FP inh: PAFAH2 enzyme inhibitors, primary screen, biochemical, fluorescence polarization, human; inhibition, % at 3.39 µM; AID 492956, 2010; Platelet-activating factor acetylhydrolase 2, cytoplasmic (Homo sapiens), Q99487; 0.99% of 340,000 active; recombinant PAFAH2, FP-rhodamine activity probe;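 active means inhibition above the mean over all tested compounds plus 3 SD, cut at about 30% in these data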;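 further: inhibitors block probe labeling of enzyme so polarization drops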
Numbers stand for hits; . = inactive; / = not tested or not shown; ! = not active in a repeat. Most compounds without a hit are left out; they make up all but 3.6% or so of the library.

SMILES	PAFAH1B2 FP inh	PAFAH1B3 inh	VIM-2 inhibitor	IMP-1 inhibitor	pPAFAH inh	PAFAH2 FP inh
Cn1cc(/C=C2\SC(=S)N(NC(=O)c3ccccc3)C2=O)c2ccccc21	.	.	.	.	.	.
CC(/C=N/NC(=O)NC1CCCCC1)=C\c1ccccc1	.	.	.	.	29	.
O=C(CCNC(=O)c1ccc(Cl)cc1)Nc1ccncc1	.	.	/	/	.	.
Cc1cccc(NC(=O)Cn2cnc3ccc(S(=O)(=O)N4CCC(C)CC4)cc3c2=O)n1	24	.	.	.	.	.
CCN(C(=O)CN1C(=O)NC(c2ccccc2)(c2ccc(C)c(C)c2)C1=O)C1CCCCC1 (configuration not stated)	26.2	.	/	/	.	.
Cc1c(Cc2ccccc2)c(=O)oc2cc(OC(C)C(=O)NCC3CCC(C(=O)O)CC3)c(Cl)cc12 (configuration not stated)	.	.	.	.	.	.
Oc1ccc(CNc2ccccc2)c2cccnc12	.	26	.	.	.	.
Cc1noc(C)c1COc1ccccc1C(=O)NCCc1ccc(F)cc1	.	.	/	/	/	.
CC1=C(C(=O)O)N2C(=O)C(NC(=O)c3ccn(C)n3)C2SC1 (configuration not stated)	.	.	.	.	.	.
Cc1cc(=O)n2[nH]c(SCc3ccc(Cl)cc3)nc2n1	50	.	.	.	26	.
CC1CC(C)CN(CCCNC(=O)c2cc3c(=O)[nH]c4ccccc4c3n2C)C1 (configuration not stated)	.	.	12.1	.	.	.
CS(=O)(=O)Nc1ccc(-c2n[nH]c(=S)n2-c2ccccc2)cc1	.	.	8.2	.	.	.
COc1c(O)c(=O)n2c3ccccc3c3ccnc1c32	.	.	/	/	.	.
O=c1cc(-c2ccccc2)nc(SCc2ccc(Cl)cc2)[nH]1	24	.	.	.	.	.
COc1ccc(OC)c(C(c2c(C)[nH][nH]c2=O)c2c(C)[nH][nH]c2=O)c1	.	.	.	.	.	.
O=C(N1CCOCC1)N1CCN(S(=O)(=O)c2ccc(Cl)cc2)CC1	25	.	.	.	.	.
Nc1ccc(O)c(-c2nc3ccccc3s2)c1	.	.	.	.	34.4	.
Cc1ccc2[nH]cc(CCNS(=O)(=O)c3ccc(F)cc3)c2c1	27	.	.	.	/	.
O=C(COC(=O)c1ccccc1OCc1ccc(Cl)cc1)NC1CC1	.	.	.	.	.	.
CCOC(=O)NC(=O)COC(=O)c1ccc(O)cc1	.	.	.	.	.	.
C=CCn1c2ccccc2c2nnc(SCC(N)=O)nc21	.	.	8.9	.	.	.
CCc1ccc(-c2nc(CS(=O)CC(=O)NC3CCCCCC3)c(C)o2)cc1 (configuration not stated)	.	.	.	.	.	.
CCc1ccc(NC(=O)CN(C(=O)N2CCN(CC)CC2)S(=O)(=O)c2ccc(C)cc2)cc1	.	.	/	/	.	.
Cc1nnc(SCC(=O)Nc2nc(-c3ccc(F)cc3)cs2)[nH]c1=O	29.9	.	.	.	.	.
O=C(CC(O)(c1ccccc1)c1ccccc1)Nc1ccccn1	.	.	/	/	/	.
SMILES	PAFAH1B2 FP inh	PAFAH1B3 inh	VIM-2 inhibitor	IMP-1 inhibitor	pPAFAH inh	PAFAH2 FP inh
O=C(CN1C(=O)/C(=C2/SC(=S)N(CCS(=O)(=O)O)C2=O)c2ccccc21)Nc1cccc(C(F)(F)F)c1	.	.	/	/	.	.
Cc1nnc(NC(=O)CSc2nnc(CC(=O)Nc3ccccc3F)n2C)s1	.	.	.	.	.	.
Cc1ccc(N2C(=O)C3CCC(C)(C2=O)C3(C)C)cc1 (configuration not stated)	.	.	.	.	.	.
CC(CC1C(C#N)=C(N)SC(N)=C1C#N)c1ccccc1 (configuration not stated)	.	.	.	5.1	.	.
CCc1nn(CC(=O)NCCN2CCOCC2)c(=O)c2cc3c(OC)cccc3n12	.	.	8.8	.	.	.
Cc1cc(C)n2c3c(c(C#N)c2n1)CCCC3	.	.	7.7	.	.	.
S=c1[nH]nc(-c2ccc(Cl)cc2Cl)n1-c1ccc2c(c1)OCCO2	.	.	9.2	.	.	.

Bioassay records as filed in PubChem.
